Bioassay records as filed in PubChem BioAssay.
SIRT5 block: blocks human SIRT5 desuccinylation of peptide. Purified SirT5, succinyl-peptide AMC, trypsin-coupled fluorescence. inhibition, % at 15 µM. Q9NXA8. actives 1.1% (n = 330,000). AID 652115; in the data active means inhibition above about 15%; inconclusive means no clear call, values can overlap the other calls
Target sequence (Q9NXA8 whole entry, looked up): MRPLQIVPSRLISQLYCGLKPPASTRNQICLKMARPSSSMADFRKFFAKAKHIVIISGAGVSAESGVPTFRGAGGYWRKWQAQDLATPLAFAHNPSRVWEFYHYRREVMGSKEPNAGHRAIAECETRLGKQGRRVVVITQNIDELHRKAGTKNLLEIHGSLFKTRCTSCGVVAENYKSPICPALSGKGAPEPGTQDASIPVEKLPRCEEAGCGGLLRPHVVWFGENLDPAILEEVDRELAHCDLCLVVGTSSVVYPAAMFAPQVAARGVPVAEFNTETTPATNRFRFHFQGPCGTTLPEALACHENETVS
Cneo AK release: Cryptococcus neoformans lysis via adenylate kinase release; C. neoformans lysis, adenylate kinase release luminescence, 4 h; normalised: neutral wells 0, clomiphene wells 100; lysis activity, % at 15 µM; actives 0.2% (n = 360,000);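 active means mean lysis activity across replicates of at least 80%, whatever share of replicates individually reach that level; inactive means mean lysis activity below 80%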
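Material – log-phase Cryptococcus neoformans yeast cells · Input – 5 × 10^6 yeast cells/mL · Medium – fresh YPD growth medium · Doses – single compound concentration per well · Timing – static 4 h at 37 °C with compound, 1 h detection · Detection – adenylate kinase release luminescence · Read-out – signal increase indicating cell lysis · Control set – Clomiphene as positive lysis control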
S100A4 inh HTS: inhibitors of human S100A4 binding to myosin IIA peptide; S100A4/TAMRA-MyoIIA peptide fluorescence polarization; actives 0.14% (n = 360,000); inhibition, % at 10.7 µM;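 active means mean inhibition of at least 70% across replicates, with every replicate also reaching that level; inconclusive means mean inhibition reaches 70% but some replicates fall short; inactive means mean inhibition below 70%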
Target sequence (P26447 whole entry, looked up): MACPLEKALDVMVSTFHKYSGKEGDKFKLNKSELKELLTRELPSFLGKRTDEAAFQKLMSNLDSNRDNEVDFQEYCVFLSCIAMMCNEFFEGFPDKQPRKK
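incubation = readout 5 min after mixing, signal stable up to 60 min | system = S100A4 monomer protein | buffer or medium = HEPES pH 7.2 with CaCl2, KCl, NaCl, DTT, Triton | benchmarks = neutral control DMSO, positive control TFP | also added = fluorescent myosin IIA peptide, 5 nM | compound dosing = one concentration per compound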
rRNA inh HTS: inhibits bacterial ribosomal RNA function over humanized ribosomes; actives 1.6% (n = 350,000); GFP signal change (wild-type ribosome), % (no concentration beside the values); E. coli WT GFP vs humanized-ribosome RFP mutants, fluorescence, 24 h; active compounds read low; DMSO median 0, no signal -100;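 active means significant combined selectivity score with lowered wild-type GFP, culture density cut under 30%, mutant RFP and density less affected; inactive means any of these conditions unmet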
PGC1a acetyl inh: modulators of PGC1a acetylation. U2OS PGC1a acetylation, AlphaScreen anti-acetyl-lysine; with virally co-expressed GCN5 acetyltransferase. inhibition, % at 15.6 µM. actives 0.17% (n = 350,000);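 active means every replicate shows inhibition of at least 40%; inconclusive means mean inhibition at least 40% but some replicate below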
C2C12 statin: suppression of simvastatin myotoxicity; actives 0.78% (n = 330,000); rescue of ATP level, % at 7.49 µM; C2C12 myotubes + simvastatin, ATP luminescence, 48 h; scaled: DMSO 0, geranylgeraniol control 100; AID 602340;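 active means mean ATP rescue above about 67%, or every replicate alone reaching that limit, limit read from the data, passing the limit was not always enough; inconclusive means no clear call, values can overlap the other calls; inactive means mean under the limit and some replicate under it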;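 further: myotubes were challenged with 10 µM simvastatin during compound exposure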
Each line names hits and unclear results; the compound was inactive in the other large screens. A selection: hits, their analogues and other compounds. The true share with any hit is near 3%.

CC(=O)c1sc(N/N=C/c2cccc(O)c2)nc1C	rRNA inh HTS -21
CCC(=O)N[C@H]1C=C[C@H](CC(=O)NCC2CCCCC2)O[C@@H]1CO	Cneo AK release 89
COc1cccc(S(=O)(=O)N(C)C[C@@H]2Oc3cc(C4=CCCCC4)ccc3S(=O)(=O)N([C@H](C)CO)C[C@@H]2C)c1	SIRT5 block 26 (no result: rRNA inh HTS)
Cc1[nH]c2ccccc2c1CN1CCC(Cc2ccccc2)CC1	rRNA inh HTS -42.3
N#Cc1cc2c(nc1SCC(O)CS(=O)(=O)Cc1ccccc1)CCCC2 (centres undefined)	rRNA inh HTS -35
CCCN(C)C[C@H]1Oc2cc(C#CCC3CCCC3)ccc2S(=O)(=O)N([C@H](C)CO)C[C@H]1C	none (no result: SIRT5 block, Cneo AK release, S100A4 inh HTS)
CCCNC(=O)Nc1ccc2c(c1)C(=O)N(C)C[C@H](OC)[C@H](C)CN(Cc1ccc(-c3ccccn3)cc1)[C@H](C)CO2	SIRT5 block 15
COc1cccc(CN(C)C(=O)c2ccc(S(=O)(=O)Nc3cccc(C)c3C)cc2)c1OC	SIRT5 block 17 (no result: rRNA inh HTS)
C[C@@H]1CN([C@@H](C)CO)C(=O)c2cccc(NC(=O)Nc3ccccc3)c2O[C@@H]1CN(C)S(=O)(=O)c1ccccc1	none
COc1ccc(S(=O)(=O)N2CCOC23CCN(S(=O)(=O)c2ccccc2)CC3)cc1	SIRT5 block 27
CCOC=C1SC(=S)N(c2ccccc2OC)C1=O	S100A4 inh HTS 127
C=CCn1c(O)c(/C=C2\C=NN=C2c2ccccc2)sc1=S	SIRT5 block 17.6 (no result: Cneo AK release, PGC1a acetyl inh, C2C12 statin)
C[C@@H]1COCn2nncc2CC[C@H](C)C(=O)N1	none (no result: SIRT5 block, Cneo AK release, S100A4 inh HTS, PGC1a acetyl inh, C2C12 statin)
Cn1c(=O)c2c(nc(Oc3ccccc3)n2C)n(C)c1=O	C2C12 statin 142 (no result: SIRT5 block, S100A4 inh HTS, rRNA inh HTS)
COc1ccc(CN(CC2CCC(C(=O)O)CC2)C(=S)Nc2ccc(C)c(Cl)c2)cc1 (centres undefined)	rRNA inh HTS -33.1 (no result: PGC1a acetyl inh)
COc1ccc([C@@H]2CC=C(C(=O)O)[C@H](c3ccc(F)cc3)N2S(=O)(=O)c2ccc(Cl)cc2)cc1	rRNA inh HTS -18
COc1ccc([C@H]2CC(=O)C=C(c3ccc4ccccc4c3)C2)cc1OC	SIRT5 block 15 (no result: PGC1a acetyl inh)
CC(C)NC(=O)Nc1ccc2c(c1)C(=O)N([C@@H](C)CO)C[C@H](C)[C@@H](CN(C)Cc1ccc3c(c1)OCO3)OCCCC[C@H](C)O2	none (no result: SIRT5 block, S100A4 inh HTS, C2C12 statin)
COCC(=O)N1CC2(C1)[C@@H](c1ccc(-c3ccc(F)cc3)cc1)[C@@H](CO)N2C(C)=O	none (no result: Cneo AK release, C2C12 statin)
Cc1ccc(-n2c(-c3ccccc3)c[n+]3c2CCC3)cc1	none (no result: Cneo AK release, C2C12 statin)
COc1ccc(S(=O)(=O)N(C)C[C@@H]2Oc3ccc(NS(=O)(=O)c4ccccc4)cc3CC(=O)N([C@@H](C)CO)C[C@H]2C)cc1	none
O=C(CN1C(=O)CCS(=O)(=O)c2ccccc21)NCc1ccccc1	C2C12 statin 72 (no result: SIRT5 block, S100A4 inh HTS, rRNA inh HTS)
C[C@@H]1CCCCO[C@@H](CN(C)S(=O)(=O)c2ccccc2)[C@H](C)CN([C@H](C)CO)C(=O)c2cc(NS(=O)(=O)c3ccc(Cl)cc3)ccc2O1	none (no result: C2C12 statin)
Cc1ccc(C)c(-c2cc(C(=O)N/N=C/c3cccnc3)c3ccccc3n2)c1	rRNA inh HTS -20 (no result: PGC1a acetyl inh)
N#Cc1ccc(-c2ccc3c(c2)[C@H]2[C@H](CCN2C(=O)c2ccncc2)[C@H](CO)N3)cc1	none (no result: SIRT5 block, S100A4 inh HTS)
C[C@@H]1CN([C@H](C)CO)C(=O)c2ccccc2-c2ccccc2CO[C@H]1CN(C)S(=O)(=O)c1cccs1	SIRT5 block 18 (no result: C2C12 statin)
CC(=O)N(C)C[C@@H]1Oc2ncc(-c3ccc(C)cc3)cc2C(=O)N([C@@H](C)CO)C[C@@H]1C	none
CCCNC(=O)N1C[C@@H]2[C@H](c3ccccc31)[C@@H](CO)N2Cc1ccc(OC)cc1	none
CCC(=O)Nc1ccc2c(c1)OC[C@H](C)N(C(=O)Cc1ccccn1)C[C@H](C)[C@@H](OC)CN(C)C2=O	none
Cc1ccc(S(=O)(=O)Nc2ccc3c(c2)CC(=O)N([C@@H](C)CO)C[C@H](C)[C@@H](CN(C)S(=O)(=O)c2cccs2)O3)cc1	C2C12 statin 77
CCCNC(=O)Nc1ccc2c(c1)C(=O)N(C)C[C@H](OC)[C@H](C)CN(CC1CCCC1)[C@@H](C)CO2	PGC1a acetyl inh 44 (no result: SIRT5 block, Cneo AK release, S100A4 inh HTS)
CCCn1c(COc2ccccc2)nc2ccccc21	none (no result: SIRT5 block)
Cc1ccc(-n2c(C)nc3ccsc3c2=O)cc1	rRNA inh HTS -36.3 (no result: PGC1a acetyl inh)
Cc1ccc(C(=O)Nc2sc3c(c2C(=O)O)CCCCC3)o1	none (no result: SIRT5 block, S100A4 inh HTS, rRNA inh HTS)
Nn1c(SCC(=O)Nc2ccc(F)cc2F)nnc1-c1cccnc1	C2C12 statin 112 (no result: SIRT5 block, S100A4 inh HTS, rRNA inh HTS)
Cc1noc(C)c1NC(=O)Nc1cccc2c1O[C@H](CN(C)C(=O)Nc1ccc(C(F)(F)F)cc1)[C@H](C)CN([C@@H](C)CO)C2=O	none (no result: SIRT5 block, S100A4 inh HTS)
CCC(=O)N1CC2(CN(C(=O)CN3CCOCC3)C2)c2c([nH]c3cc(OC)ccc23)[C@H]1CO	none (no result: Cneo AK release, PGC1a acetyl inh, C2C12 statin)
CO[C@H]1CC[C@H]2CCN(C)C(=O)[C@H](C)[C@H](OC)CN(C)C(=O)c3cccc(C#N)c3OC[C@H]1O2	none
C=CCOC(=O)[C@H]1[C@@H]2C(=O)O[C@@H](c3ccccc3)[C@@H](c3ccccc3)N2[C@@H](c2ccc(OCCOC(=O)[C@@H]3C[C@@H]4C(=O)N[C@@H](Cc5ccccc5)C(=O)N4[C@@H]3c3ccc(O)cc3)cc2)[C@]12C(=O)Nc1ccc(I)cc12	none (no result: rRNA inh HTS, C2C12 statin)
CN1C(=O)c2cc(NS(C)(=O)=O)ccc2OC[C@@H]2O[C@@H](CC(=O)O)CC[C@H]21	Cneo AK release 83.1
Cc1ccc(-c2cnc3c(c2)C(=O)N([C@@H](C)CO)C[C@@H](C)[C@H](CN(C)C)O3)cc1	PGC1a acetyl inh 109
COC(=O)C1=C(C)Nc2c(c(=O)n(C)c(=O)n2C)C1c1cccc(O)c1 (centres undefined)	SIRT5 block 20
COc1ccc(-n2nnc3c(=O)n(CC(=O)N4CCCC4)cnc32)cc1	none (no result: SIRT5 block, S100A4 inh HTS, rRNA inh HTS, C2C12 statin)
CCO[C@H]1OC(C(=O)O)=C[C@@H](C)[C@@H]1CCCO	none
Cc1ccc(CNc2nc(N)c([N+](=O)[O-])c(NCc3ccccc3)n2)cc1	none (no result: SIRT5 block, S100A4 inh HTS, rRNA inh HTS, PGC1a acetyl inh, C2C12 statin)
CCCC#Cc1ccc([C@H]2[C@@H](CO)N3C(=O)CN(C(=O)Nc4ccccc4)C[C@H]23)cc1	none (no result: SIRT5 block, Cneo AK release, S100A4 inh HTS, PGC1a acetyl inh, C2C12 statin)
Cc1oc(-c2cccs2)nc1CN1CCN(CCC(C)C)C(CCO)C1 (centres undefined)	SIRT5 block 17 (no result: Cneo AK release, PGC1a acetyl inh, C2C12 statin)
O=C(/C=C/c1ccc(O)cc1)c1ccc(NC2=C(N3CCCCC3)C(=O)c3ccccc3C2=O)cc1	rRNA inh HTS -37.0
CN(C)C(=O)c1ccc(-c2cccc(-c3nc(C(=O)N(C)C)cc4c3[C@@H](CCO)N([S@](=O)C(C)(C)C)C4)c2)cc1	none
